Measured values taken from publication PMC8358665 (Chembiochem : a European journal of chemical biology, 2021).

What was measured:
Format in all cases: cell-based
LNCaP cells = test: Cell proliferation
LNCaP_NED cells = test: Cell proliferation
Outline: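 LNCaP cells were cultured in charcoal-stripped serum (androgen- and steroid-depleted) media to induce neuroendocrine differentiation (LNCaP_NED). NED cells were then exposed to the test compound and/or the AR antagonist enzalutamide for 4 days, and cell proliferation was measured. DMSO served as the negative control.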

VCaP_NED = test: Western blotting of protein expression during NED; settings: 10 μM, 48 hours
Outline: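 Neuroendocrine-differentiated cells were treated for 48 h with DMSO, 10 μM GSK343 (an EZH2 inhibitor) or 10 μM test compound. Parental cells treated with DMSO served as the reference. Whole-cell lysates were extracted and analysed by western blotting. Data are from n=3 biological replicates, shown with SEM, and compared by two-tailed Student's t-test.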

CNC(=O)c1ccc(N2C(=S)N(c3ccc(C#N)c(C(F)(F)F)c3)C(=O)C2(C)C)cc1F [enzalutamide]
cell proliferation with AR antagonist (LNCaP cells): highly decreased proliferation
cell proliferation with AR antagonist (LNCaP_NED cells): no further decrease in proliferation

CCCc1cc(C)[nH]c(=O)c1CNC(=O)c1cc(-c2ccnc(N3CCN(C)CC3)c2)cc2c1cnn2C(C)C [GSK343]
CBX2 protein expression (VCaP_NED): decrease in CBX2 expression
H3K27me3 levels (global) (VCaP_NED): reduces H3K27me3 levels
AR protein expression (VCaP_NED; compared to DMSO): increase AR
ENO2 and N-Myc protein expression (VCaP_NED; compared to DMSO): decrease ENO2 and N-Myc expression
